Data taken from ChEMBL document CHEMBL1158548, “Tetrahydrochromenoimidazoles as potassium-competitive acid blockers (P-CABs): structure-activity relationship of their antisecretory properties and their affinity toward the hERG channel” (J Med Chem, 2010).
The source made the active and inactive calls. The rule behind the calls is not given here.

Key:
hERG (KCNH2) = hERG (KCNH2) (Homo sapiens, UniProt Q12809); experiment: Inhibition of human ERG expressed in CHO-K1 cells at 10 uM by whole-cell patch clamp technique; type: cell-based; details: CHO-K1 cells that express human ERG
Procedure, shortened: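 CHO-K1 cells stably transfected with hERG; whole-cell patch clamp recording of tail currents with test compound at 10 μM, three cells per compound; relative block of tail current amplitude given as arithmetic mean.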

[1] = Inhibition of H+/K+ ATPase in hog gastric mucosa by malachite green based competitive binding assay; type: tissue-based, Sus scrofa
Procedure, shortened: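 Hog gastric mucosa H+/K+-ATPase, isolated enzyme; competitive binding assay run at pH 7.4; pIC50 reported as geometric mean of 4-5 measurements.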

Rattus norvegicus [2] = experiment: Inhibition of pentagastrin-stimulated acid secretion in intraduodenally dosed perfused Sprague-Dawley rat Ghosh Schild model; type: functional; details: intraduodenal
[3] = Dissociation constant, pKa at pH 2.0 to 11.0 by potentiometric cosolvent titration; type: physicochemical
[4] = Octanol/aqueous KCl distribution coefficient, log D at pH 7.4 by potentiometric titration; type: physicochemical
Procedure, shortened: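 Octanol/aqueous KCl distribution coefficient from potentiometric titrations across pH 2.0-11.0 at 25 °C.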

[5] = Partition coefficient, log D by HPLC; type: physicochemical; details: octanol/water
Procedure, shortened: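 logD by reversed-phase HPLC at 37 °C, calibrated with seven reference substances of known logD.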

Gastric gland = experiment: Inhibition of acid secretion in New Zealand White rabbit intact gastric glands assessed as [14C]dimethylaminopyridine accumulation by radioactivity; type: functional, tissue-based; details: Oryctolagus cuniculus
Procedure, shortened: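 Gastric glands isolated intact from New Zealand rabbits; cellular activity read as reduced accumulation of the weak base 14C-dimethylaminopyridine; pIC50 given as geometric mean of 4-5 determinations.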

Rattus norvegicus [6] = experiment: Inhibition of pentagastrin-stimulated acid secretion in Sprague-Dawley rat Ghosh Schild model at 3 umol/kg, intraduodenally; type: functional; details: intraduodenal
Canis familiaris [7] = experiment: Inhibition of pentagastrin-stimulated acid secretion in po dosed Beagle dog fistula model assessed as elevation of intragastric pH; type: functional, organism-based; details: Canis lupus familiaris
Procedure, shortened: (§1)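 Surgically prepared fistula dogs; pentagastrin infused subcutaneously from 1 h after start of pH-metry over 22.5 h; drug or vehicle given orally in capsules 2.5 h after start; intragastric pH recorded continuously for 24 h with combined glass electrode and ambulatory pH meter; duration of pH >5 read from curves.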

Canis familiaris [8] = experiment: Inhibition of pentagastrin-stimulated acid secretion in po dosed Beagle dog fistula model assessed as elevation of intragastric pH after 4 hrs; type: functional, organism-based; details: Canis lupus familiaris; procedure, shortened: as §1

Sequence of hERG (KCNH2) (Q12809 whole entry): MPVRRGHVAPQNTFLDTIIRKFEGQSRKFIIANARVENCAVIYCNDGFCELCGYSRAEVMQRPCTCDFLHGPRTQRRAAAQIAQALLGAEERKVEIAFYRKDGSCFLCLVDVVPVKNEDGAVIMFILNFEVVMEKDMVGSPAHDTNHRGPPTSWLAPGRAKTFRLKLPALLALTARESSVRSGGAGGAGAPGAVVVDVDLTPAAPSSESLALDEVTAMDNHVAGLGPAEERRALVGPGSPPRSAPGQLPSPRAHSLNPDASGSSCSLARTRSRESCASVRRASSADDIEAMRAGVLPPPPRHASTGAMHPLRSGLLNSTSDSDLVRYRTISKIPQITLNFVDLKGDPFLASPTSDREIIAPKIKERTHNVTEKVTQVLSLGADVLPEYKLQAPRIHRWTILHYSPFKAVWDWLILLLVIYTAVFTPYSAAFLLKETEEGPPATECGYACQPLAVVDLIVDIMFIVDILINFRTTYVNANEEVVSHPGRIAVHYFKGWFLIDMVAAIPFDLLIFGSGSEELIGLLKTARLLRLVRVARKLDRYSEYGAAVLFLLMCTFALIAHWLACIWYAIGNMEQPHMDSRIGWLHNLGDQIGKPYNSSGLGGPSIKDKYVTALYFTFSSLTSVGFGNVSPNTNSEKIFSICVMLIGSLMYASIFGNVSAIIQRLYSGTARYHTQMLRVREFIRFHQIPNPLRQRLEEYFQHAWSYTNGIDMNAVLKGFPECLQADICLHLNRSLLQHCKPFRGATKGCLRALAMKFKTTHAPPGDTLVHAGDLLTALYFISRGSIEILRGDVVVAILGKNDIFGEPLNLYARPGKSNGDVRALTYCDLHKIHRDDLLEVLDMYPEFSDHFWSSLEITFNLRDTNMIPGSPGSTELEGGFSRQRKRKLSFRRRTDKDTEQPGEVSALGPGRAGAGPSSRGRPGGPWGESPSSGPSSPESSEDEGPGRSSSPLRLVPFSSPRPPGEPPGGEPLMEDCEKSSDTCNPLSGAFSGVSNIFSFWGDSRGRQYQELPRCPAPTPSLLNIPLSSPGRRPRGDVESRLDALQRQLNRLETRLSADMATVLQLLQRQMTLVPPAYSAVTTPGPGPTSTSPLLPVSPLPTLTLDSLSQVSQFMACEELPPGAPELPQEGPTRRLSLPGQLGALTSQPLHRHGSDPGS

Compound	inhibition at 10 µM (hERG (KCNH2)) [%]	pIC50 [1]	ED50 (Rattus norvegicus [2]) [µmol/kg]	pKa ([3]; read-out: pKa)	logD [4]	logD [5]	IC50 (Gastric gland) [nM]	inhibition in vivo at 3 µmol/kg (Rattus norvegicus [6]) [%]	pKa [3]	Activity (Canis familiaris [7])	Activity (Canis familiaris [8])
COC1CN(C(=O)c2cc3c(nc(C)n3C)c3c2CC[C@@H](c2ccc(Cl)cc2C)O3)C1	95	5.4	0.4	5.48	3.42	3.2	501				
Cc1ccccc1[C@@H]1CCc2c(C(=O)N3CC(C)(O)C3)cc3c(nc(C)n3C)c2O1	1	4.7	3			2.5	79400	10			
Cc1ccccc1[C@@H]1CCc2c(C(=O)N3CCC3C(N)=O)cc3c(nc(C)n3C)c2O1 (stereo partly drawn)	7	4.6	3			2.3		22			
Cc1nc2c3c(c(C(=O)N(C)C)cc2[nH]1)CC[C@@H](c1ccccc1C)O3	11	5.59	0.5	5.66	2.82	2.8	1950				
Cc1nc2c3c(c(C(=O)N(C)C)cc2n1C)CC[C@@H](c1ccc(F)cc1)O3	28	5.3	0.1	5.65	2.36	2.7	1000				
Cc1nc2c3c(c(C(=O)N(C)C)cc2n1C)CC[C@@H](c1ccccc1F)O3	9	4.9	0.5	5.55	2.41	2.7	1580				
CCCNC(=O)c1cc2c(nc(C)n2C)c2c1CC[C@@H](c1ccccc1C)O2	66	4.7	< 0.3			3.2	631		5.63		
Cc1ccccc1[C@@H]1CCc2c(C(=O)N3CC(F)(F)C3)cc3c(nc(C)n3C)c2O1	28	4.7	0.3			3.3	3980		5.36		
Cc1cc(Cl)ccc1[C@@H]1CCc2c(C(=O)N3CCC3)cc3c(nc(C)n3C)c2O1	48	5.2	0.15	5.49	3.43	3.2	398				
Cc1nc2c3c(c(C(=O)N(C)C)cc2n1C)CC[C@@H](c1ccc(Cl)cc1Cl)O3	59	6	0.3	5.36	3.66	3.3	398				
Cc1nnc(-c2cc3c(nc(C)n3C)c3c2CC[C@@H](c2ccccc2C)O3)o1	27	4.6	0.6			3.3	5010		5.17		
COC1CN(C(=O)c2cc3c(nc(C)n3C)c3c2CC[C@@H](c2ccccc2C)O3)C1	18	5.2	0.3			2.9	631		5.66	Active	
Cc1ccccc1[C@@H]1CCc2c(C(=O)N(C)C)cc3c(nc(C4CC4)n3C)c2O1	6		0.1	5.28	2.84	3.3				inactive	
CCc1ccccc1[C@@H]1CCc2c(C(=O)N(C)C)cc3c(nc(C)n3C)c2O1	11	5.4	0.5			3	1260			inactive	
Cc1nc2c3c(c(C(=O)N(C)C)cc2n1C)CC[C@@H](c1ccccc1C1CC1)O3	18	4.8	1.5	5.63	3.18	3.1	3160				
COCc1ccccc1[C@@H]1CCc2c(C(=O)N(C)C)cc3c(nc(C)n3C)c2O1	7	4.7	1.6	5.61	1.9	2.6	15800				
Cc1nc2c3c(c(C(=O)N(C)C)cc2n1C)CC[C@@H](c1ccccc1Cl)O3	13		0.4	5.45	2.86	3	1580				
Cc1sccc1[C@@H]1CCc2c(C(=O)N(C)C)cc3c(nc(C)n3C)c2O1	18	6.3	0.3	5.66	2.32	2.7	1000				
C#CCNC(=O)c1cc2c(nc(C)n2C)c2c1CC[C@@H](c1ccccc1C)O2	83	4.7	0.3			3.1	2000		5.58		
Cc1cc(Cl)ccc1[C@@H]1CCc2c(C(=O)N(C)C)cc3c(nc(C)n3C)c2O1	-6	6.1	0.1	5.59	3.4	3.2	200				Active
CCNC(=O)c1cc2c(nc(C)n2C)c2c1CC[C@@H](c1ccccc1C)O2	24	4.9	0.12			2.9	1000		5.71		
CC(=O)CNC(=O)c1cc2c(nc(C)n2C)c2c1CC[C@@H](c1ccccc1C)O2	63	4.6	0.3			2.8	1000		5.62	inactive	
Cc1ccccc1[C@@H]1CCc2c(C(=O)N3CC(C(=O)N(C)C)C3)cc3c(nc(C)n3C)c2O1	6	4.9	3			2.5	79400	36			
Cc1nc2c3c(c(C(=O)N(C)C)cc2n1C)CC[C@@H](c1ccc2ccccc2c1)O3	65	4.1	3	5.57	3.37	3.2	63100				
Cc1ccccc1[C@@H]1CCc2c(C(=O)NCC3CC3)cc3c(nc(C)n3C)c2O1	90	4.7	< 0.3			3.3	501		5.76		
